Here are results for seven molecules from ChEMBL document CHEMBL4304754, “Development of α-GalCer Analogues with an α-Fluorocarbonyl Moiety as Th2-Selective Ligands of CD1d” (ACS Med Chem Lett, 2019).

Assay [1] deals with T1, Antigen-presenting glycoprotein CD1d (Mus musculus) (UniProt P11609+P11610). The experiment in a line: Binding affinity to CD1d in C57BL/6 mouse HMNC cells assessed as iNKT cells stimulation by measuring increase in IL-2 production at 25 nM incubated for 72 hrs by ELISA. It is filed as cell-based. In outline:
(§1)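 Primary murine hepatic mononuclear cells (HMNCs), which contain iNKT cells, were incubated with each glycolipid at 25 nM for 72 h. Cytokines released into the medium were quantified by ELISA, with α-GalCer as positive control.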

In assay [2] the target is T1, Antigen-presenting glycoprotein CD1d (Mus musculus). As to the kind of experiment: Binding affinity to CD1d in C57BL/6 mouse HMNC cells assessed as iNKT cells stimulation by measuring increase in Th2-type cytokine, IL-4 production at 25 nM incubated for 72 hrs by ELISA. It is filed as cell-based. The essentials: as §1
Assay [3] has the same target. The experiment in a line: Binding affinity to CD1d in C57BL/6 mouse HMNC cells assessed as iNKT cells stimulation by measuring Th1-type cytokine, IFNgamma production at 25 nM incubated for 72 hrs by ELISA. Format: cell-based. The essentials:
as §1

Assay [4] shares this target. The experiment in a line: Covalent binding affinity to mouse CD1d at 10 equivalent incubated for 3 hrs by coomassie blue staining based SDS-PAGE analysis. Format: protein assay. In outline: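 CD1d protein was incubated with each ligand under several reported or modified conditions. Samples were then denatured and resolved by SDS-PAGE. Gels were stained with Coomassie blue to look for covalent CD1d–ligand adduct bands alongside intact protein.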

Assay [5] shares this target. As to the kind of experiment: Covalent binding affinity to mouse CD1d at 5 equivalent incubated in DBPS buffer with tween 20 for 3 hrs by MALDI-TOF analysis. Format: protein assay. In outline:
(§2)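 Samples of CD1d protein incubated with each ligand were analysed by MALDI-TOF mass spectrometry. The aim was to detect covalent conjugates formed between a CD1d cysteine and the ligand's α-fluorocarbonyl group.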

The target is the same in assay [6]. The experiment in a line: Covalent binding affinity to mouse CD1d at 5 equivalent incubated in DBPS buffer without tween 20 for 3 hrs by MALDI-TOF analysis. Format: protein assay. In outline: as §2
The target is the same in assay [7]. As to the kind of experiment: Binding affinity to CD1d in C57BL/6 mouse HMNC cells assessed as iNKT cells stimulation by measuring increase in ratio of IL-4 to IFNgamma (IL-4/IFNgamma) level at 25 nM incubated for 72 hrs by ELISA. Format: cell-based.
Assay [8] has the same target. The experiment in a line: Binding affinity to CD1d in C57BL/6 mouse HMNC cells assessed as iNKT cells stimulation by measuring increase in IL17 production at 25 nM incubated for 72 hrs by ELISA. It is filed as cell-based. The essentials:
as §1
On the technique in general: In an ELISA, binding on a coated surface is turned into a signal by an enzyme label.

For assay [9] the target is unchanged. The experiment in a line: Covalent binding affinity to mouse CD1d at 14.6 equivalent incubated in tris buffer with tween 20 at pH 7.5 to 8 for 16 hrs by MALDI-TOF MS analysis. Format: protein assay. The essentials: as §2
For assay [10] the target is unchanged. The experiment in a line: Covalent binding affinity to mouse CD1d at 14.6 equivalent incubated in tris buffer without tween 20 at pH 7.5 to 8 for 16 hrs by MALDI-TOF MS analysis. It is filed as protein assay. In outline:
as §2

The source made the active and inactive calls. The calls are words filed in the database; no cut-off is given here.

With `CCCCCCCCCCCCCC[C@@H](O)[C@@H](O)[C@H](CO[C@H]1O[C@H](CO)[C@H](O)[C@H](O)[C@H]1O)NC(=O)CCCCCCCCCCCCCCCCCC(=O)CF`, the outcome in assay [1], in assay [2] and in assay [7] was Active. In addition, the result in assay [3], in assay [4], in [5] and in assay [6] was inactive.
As for `CCCCCCCCCCCCCC[C@@H](O)[C@@H](O)[C@H](CO[C@H]1O[C@H](CO)[C@H](O)[C@H](O)[C@H]1O)NC(=O)CCCCCCCCCCCCCCCCCCC(=O)CF`, the outcome in assay [1], in assay [2], in [8] and in assay [7] was Active. Further, the outcome in assay [3], in assay [4], in assay [5] and in [6] was inactive.
Regarding `CCCCCCCCCCCCCCCCCCCCCCCCCC(=O)N[C@@H](CO[C@H]1O[C@H](CO)[C@H](O)[C@H](O)[C@H]1O)[C@H](O)[C@H](O)CCCCCCCCCCCCCC`, the result in assay [1], in assay [2] and in assay [8] was Active.
Consider `CCCCCCCCCCCCCC[C@@H](O)[C@@H](O)[C@H](CO[C@H]1O[C@H](CO)[C@H](O)[C@H](O)[C@H]1O)NC(=O)CCCCCCCCCCCCCCCCCCCC(=O)CF`, for which the outcome in assay [1], in assay [2], in [8] and in [7] was Active. The result in [3], in assay [4], in [5] and in assay [6] was inactive.
For the molecule `CCCCCCCCCCCCCC[C@@H](O)[C@@H](O)[C@H](CO[C@H]1O[C@H](CO)[C@H](O)[C@H](O)[C@H]1O)NC(=O)CCCCCCCCCCCCCCCCCCCCC(=O)CF`, the outcome in assay [1], in assay [2], in assay [8] and in assay [7] was Active. Further, the outcome in assay [3], in assay [4], in [5], in assay [6], in assay [9] and in assay [10] was inactive.
For `CCCCCCCCCCCCCC[C@@H](O)[C@@H](O)[C@H](CO[C@H]1O[C@H](CO)[C@H](O)[C@H](O)[C@H]1O)NC(=O)CCCCCCCCCCCCCCCCC(=O)CF`, the outcome in [1] and in [2] was Active. Also, the result in assay [3], in assay [4], in [5] and in assay [6] was inactive.
Turning to `CCCCCCCCCCCCCCCCCCCCCCCC(=O)N[C@@H](CO[C@H]1O[C@H](CO)[C@H](O)[C@H](O)[C@H]1O)[C@H](O)[C@H](O)CCCCC`, the result in assay [2] and in assay [3] was inactive. In [7], the result was Active.
